ChEMBL document CHEMBL4406825, “Design, synthesis and preliminary bioactivity evaluations of 8-hydroxyquinoline derivatives as matrix metalloproteinase (MMP) inhibitors” (Eur J Med Chem, 2019)
The source made the active and inactive calls. The calls are words filed in the database; no cut-off is given here.

Assays:
[1] = molecular target: T1, 72 kDa type IV collagenase (Homo sapiens, UniProt P08253); test: Inhibition of recombinant human MMP2 using thiopeptide as substrate preincubated for 30 mins followed by substrate addition and measured every mins for 20 min by colorimetric assay
Target sequence in this assay (P08253 whole entry): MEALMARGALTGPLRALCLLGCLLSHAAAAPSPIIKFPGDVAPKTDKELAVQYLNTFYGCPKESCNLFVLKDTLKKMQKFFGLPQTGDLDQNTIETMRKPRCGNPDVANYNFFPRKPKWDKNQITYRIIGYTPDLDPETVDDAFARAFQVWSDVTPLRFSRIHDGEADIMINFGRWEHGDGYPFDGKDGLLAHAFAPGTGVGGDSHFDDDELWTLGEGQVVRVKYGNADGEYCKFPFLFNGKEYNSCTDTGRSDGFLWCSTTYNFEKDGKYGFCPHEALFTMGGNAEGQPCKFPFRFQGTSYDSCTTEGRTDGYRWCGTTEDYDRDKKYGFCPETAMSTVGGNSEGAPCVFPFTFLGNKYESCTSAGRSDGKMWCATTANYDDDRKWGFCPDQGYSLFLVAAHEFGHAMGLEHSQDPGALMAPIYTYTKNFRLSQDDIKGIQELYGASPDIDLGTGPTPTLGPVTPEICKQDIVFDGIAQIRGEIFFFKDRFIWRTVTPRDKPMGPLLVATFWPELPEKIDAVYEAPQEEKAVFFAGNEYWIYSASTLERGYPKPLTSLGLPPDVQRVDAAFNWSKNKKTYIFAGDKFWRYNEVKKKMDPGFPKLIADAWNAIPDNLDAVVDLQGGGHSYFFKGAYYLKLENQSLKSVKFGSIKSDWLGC

[2] = molecular target: T2, Matrix metalloproteinase-9 (Homo sapiens, UniProt P14780); test: Inhibition of recombinant human MMP9 using thiopeptide as substrate preincubated for 30 mins followed by substrate addition and measured every min for 20 mins by colorimetric assay
T2 sequence (P14780 whole entry): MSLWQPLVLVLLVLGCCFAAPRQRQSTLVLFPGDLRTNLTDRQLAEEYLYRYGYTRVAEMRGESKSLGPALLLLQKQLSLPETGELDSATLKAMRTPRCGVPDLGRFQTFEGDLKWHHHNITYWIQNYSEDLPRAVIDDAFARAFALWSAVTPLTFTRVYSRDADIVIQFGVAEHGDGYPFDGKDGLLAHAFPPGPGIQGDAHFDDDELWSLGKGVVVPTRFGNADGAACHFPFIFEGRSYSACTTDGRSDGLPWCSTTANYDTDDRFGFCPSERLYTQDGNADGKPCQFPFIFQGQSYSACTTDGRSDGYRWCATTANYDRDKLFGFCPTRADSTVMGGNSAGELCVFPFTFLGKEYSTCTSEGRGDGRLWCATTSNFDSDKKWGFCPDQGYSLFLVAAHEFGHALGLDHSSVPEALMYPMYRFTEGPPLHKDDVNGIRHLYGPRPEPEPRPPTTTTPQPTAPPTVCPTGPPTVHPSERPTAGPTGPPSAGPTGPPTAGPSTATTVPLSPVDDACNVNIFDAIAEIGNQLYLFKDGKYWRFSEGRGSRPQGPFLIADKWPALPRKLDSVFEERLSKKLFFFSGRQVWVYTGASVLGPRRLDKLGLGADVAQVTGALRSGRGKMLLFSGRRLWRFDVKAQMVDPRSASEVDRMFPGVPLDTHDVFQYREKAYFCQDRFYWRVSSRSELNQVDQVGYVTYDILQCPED

KG-1 = test: Antiproliferative activity against human KG1 cells assessed as reduction in cell viability incubated for 48 hrs by MTT assay; assay type: functional, cell-based; conditions: KG-1, 48 h
Procedure, shortened: (§1)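 Cells grown in RPMI1640 with 10% FBS at 37°C, 5% CO2; seeded at 4000-5000 cells/well for 8 h, then exposed to a range of compound concentrations for 48 h. MTT added for 4 h, formazan dissolved in DMSO, absorbance at 570 nm; IC50 calculated from inhibition ratios.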

A549 [3] = test: Antiproliferative activity against human A549 cells assessed as reduction in cell viability incubated for 48 hrs by MTT assay; assay type: functional, cell-based; conditions: A549, 48 h; procedure, shortened: as §1
HL-60 = test: Antiproliferative activity against human HL60 cells assessed as reduction in cell viability incubated for 48 hrs by MTT assay; assay type: functional, cell-based; conditions: HL-60, 48 h; procedure, shortened: as §1
K562 = test: Antiproliferative activity against human K562 cells assessed as reduction in cell viability incubated for 48 hrs by MTT assay; assay type: functional, cell-based; conditions: K562, 48 h; procedure, shortened: as §1
MCF7 = test: Antiproliferative activity against human MCF7 cells assessed as reduction in cell viability incubated for 48 hrs by MTT assay; assay type: functional, cell-based; conditions: MCF7, 48 h; procedure, shortened: as §1
PC-3 = test: Antiproliferative activity against human PC3 cells assessed as reduction in cell viability incubated for 48 hrs by MTT assay; assay type: functional, cell-based; conditions: PC-3, 48 h; procedure, shortened: as §1
HUVEC = test: Cytotoxicity against HUVEC assessed as reduction in cell viability incubated for 48 hrs by MTT assay; assay type: cell-based; conditions: Homo sapiens; procedure, shortened: as §1
A549 [4] = test: Inhibition of cell invasion in human A549 cells at 1 to 10 uM incubated for 24 hrs by crystal violet staining based matrigel migration assay; assay type: functional
Procedure, shortened: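 As the migration setup but membrane precoated with matrigel (1:10 diluted) for 2 h at 37°C: A549 pretreated 24 h at 1, 5, 10 µM, 30,000 cells in serum-free medium above, 10% FBS below, 24 h, then fixing, 0.1% crystal violet staining and counting. Three repeats, mean ± SEM.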

[5] = molecular target: T1, 72 kDa type IV collagenase; test: Inhibition of recombinant human MMP2 at 10 uM using thiopeptide as substrate preincubated for 30 mins followed by substrate addition and measured every min for 20 mins by colorimetric assay relative to control
Procedure, shortened: (§2)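 Colorimetric kit assay: human recombinant enzyme plus inhibitor in assay buffer for 30 min at 37 °C, then chromogenic MMP substrate added; A412 recorded each minute over 20 min. Enzyme-free blanks and inhibitor-free controls included.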
Target sequence in this assay (P08253 110-660 limits assumed): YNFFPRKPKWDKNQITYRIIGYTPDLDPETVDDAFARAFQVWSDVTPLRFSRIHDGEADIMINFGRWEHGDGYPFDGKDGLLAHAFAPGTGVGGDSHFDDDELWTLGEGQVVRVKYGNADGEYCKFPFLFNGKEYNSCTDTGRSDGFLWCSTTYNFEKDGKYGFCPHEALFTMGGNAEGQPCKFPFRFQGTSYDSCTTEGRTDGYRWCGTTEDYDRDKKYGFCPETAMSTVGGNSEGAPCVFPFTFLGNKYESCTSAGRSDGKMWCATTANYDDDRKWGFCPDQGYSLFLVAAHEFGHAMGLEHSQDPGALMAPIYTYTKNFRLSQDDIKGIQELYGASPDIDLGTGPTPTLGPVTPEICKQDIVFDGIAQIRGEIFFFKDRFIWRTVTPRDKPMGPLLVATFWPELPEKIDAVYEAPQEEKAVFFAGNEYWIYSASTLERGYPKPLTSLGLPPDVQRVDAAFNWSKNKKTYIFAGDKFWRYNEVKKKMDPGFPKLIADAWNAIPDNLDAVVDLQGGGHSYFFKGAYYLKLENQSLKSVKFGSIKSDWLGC

[6] = molecular target: T2, Matrix metalloproteinase-9; test: Inhibition of recombinant human MMP9 at 10 uM using thiopeptide as substrate preincubated for 30 mins followed by substrate addition and measured every min for 20 mins by colorimetric assay relative to control; procedure, shortened: as §2

| SMILES | IC50 [1] [µM] | IC50 [2] [µM] | IC50 (A549 [3]) [µM] | IC50 (HL-60) [µM] | IC50 (K562) [µM] | IC50 (MCF7) [µM] | IC50 (PC-3) [µM] | inhibition [5] [%] | inhibition [6] [%] | IC50 (KG-1) [µM] | IC50 (HUVEC) [µM] | inhibition (A549 [4]) |
| --- | --- | --- | --- | --- | --- | --- | --- | --- | --- | --- | --- | --- |
| Cc1nc2ccccc2n1CCC(=O)Nc1ccc(O)c2ncccc12 | > 10 | > 10 | – | – | – | – | – | – | – | – | – | – |
| COc1ccc(S(=O)(=O)N(CC(=O)NO)CC(C)C)cc1 | 0.0091 | 0.0088 | 96 | 29 | 143 | 187 | 52 | – | – | 52 | > 250 | Active |
| CC1(C)SCCN(S(=O)(=O)c2ccc(Oc3ccncc3)cc2)[C@H]1C(=O)NO [PRINOMASTAT] | – | – | > 500 | > 500 | > 500 | > 500 | > 500 | – | – | > 500 | > 500 | Active |
| Cc1nc2ccccc2n1CCCCCC(=O)Nc1ccc(O)c2ncccc12 | > 10 | > 10 | – | – | – | – | – | 38.9 | – | – | – | – |
| O=C(CCCCN1C(=O)c2ccccc2S1(=O)=O)Nc1ccc(O)c2ncccc12 | > 10 | > 10 | – | – | – | – | – | – | – | – | – | – |
| CN(CCCC(=O)Nc1ccc(O)c2ncccc12)c1ccccc1 | > 10 | > 10 | – | – | – | – | – | – | – | – | – | – |
| CN(CCC(=O)Nc1ccc(O)c2ncccc12)c1ccccc1 | > 10 | > 10 | – | – | – | – | – | – | – | – | – | – |

Second part, led by results:

| IC50 [1] [µM] | IC50 [2] [µM] | IC50 (A549 [3]) [µM] | IC50 (HL-60) [µM] | IC50 (K562) [µM] | IC50 (MCF7) [µM] | IC50 (PC-3) [µM] | inhibition [5] [%] | inhibition [6] [%] | SMILES | IC50 (KG-1) [µM] | IC50 (HUVEC) [µM] | inhibition (A549 [4]) |
| --- | --- | --- | --- | --- | --- | --- | --- | --- | --- | --- | --- | --- |
| > 10 | > 10 | – | – | – | – | – | – | 36.5 | O=C(CCCCNCc1ccc(O)c2ncccc12)Nc1ccccc1 | – | – | – |
| > 10 | > 10 | – | – | – | – | – | 46.9 | – | Cc1nc2ccccc2n1CCCC(=O)Nc1ccc(O)c2ncccc12 | – | – | – |
| 3.8 | 3.2 | 17 | 1.9 | 1.9 | 9 | 7.7 | 100 | 100 | O=C(CCCNCc1cc(Cl)c2cccnc2c1O)Nc1ccccc1 | 1.6 | > 50 | – |
| 8.8 | > 10 | – | – | – | – | – | 59.5 | 35.2 | Cc1[nH]c2ccccc2c1CCNC(=O)CNCc1cc(Cl)c2cccnc2c1O | – | – | – |
| > 10 | > 10 | – | – | – | – | – | 53.8 | 28.8 | O=C(CCCCCCNCc1ccc(O)c2ncccc12)Nc1ccccc1 | – | – | – |
| 3.2 | 2.1 | 7.4 | > 5 | 2.9 | 13 | 10 | 95.8 | 78.8 | O=C(CNCc1cc(Cl)c2cccnc2c1O)Nc1ccccc1 | 2.3 | > 50 | – |
| > 10 | > 10 | – | – | – | – | – | – | 9.8 | O=C(CCNCc1ccc(O)c2ncccc12)Nc1ccccc1 | – | – | – |
| 3.6 | 1.7 | > 25 | 2.6 | 4.2 | 12 | > 25 | 100 | 77.1 | Cc1[nH]c2ccccc2c1CCNC(=O)CCCCCNCc1cc(Cl)c2cccnc2c1O | 4.7 | > 50 | – |
